Reference: ChEMBL document CHEMBL3526048, “In vitro metabolism of rivoglitazone, a novel peroxisome proliferator-activated receptor γ agonist, in rat, monkey, and human liver microsomes and freshly isolated hepatocytes” (Drug Metab Dispos, 2011)

Assays:
[1] = Drug metabolism in human hepatocytes assessed as formation of 2-((4-((2,4-dioxothiazolidin-5-yl)methyl)phenoxy)methyl)-1-methyl-1H-benzo[d]imidazol-6-yl hydrogen sulfate at 30 uM after 3 hrs by radio-HPLC/LC-MS/MS analysis; type: ADME, cell-based, Hepatocyte
Liver microsome [2] = experiment: Drug metabolism in human liver microsomes assessed as formation of 5-hydroxy-5-(4-((6-methoxy-1-methyl-1H-benzo[d]imidazol-2-yl)methoxy)benzyl)thiazolidine-2,4-dione at 20 uM after 2 hrs by radio-HPLC/LC-MS/MS analysis in presence of NADPH-generating system and NADPH-generating system/SAM; type: ADME
[3] = target: T1, UDP-glucuronosyltransferase 2B17 (Homo sapiens, UniProt O75795); experiment: Activity of human UGT2B17 expressed in microsomes isolated from baculovirus infected insect cell assessed as enzyme-mediated 2-mercapto-3-(4-((6-methoxy-1-methyl-1H-benzo[d]imidazol-2-yl)methoxy)phenyl)propanoic acid formation at 20 uM after 4 hrs by radio-HPLC/LC-MS/MS analysis in presence of UDPGA; type: ADME
T1 sequence (O75795 whole entry): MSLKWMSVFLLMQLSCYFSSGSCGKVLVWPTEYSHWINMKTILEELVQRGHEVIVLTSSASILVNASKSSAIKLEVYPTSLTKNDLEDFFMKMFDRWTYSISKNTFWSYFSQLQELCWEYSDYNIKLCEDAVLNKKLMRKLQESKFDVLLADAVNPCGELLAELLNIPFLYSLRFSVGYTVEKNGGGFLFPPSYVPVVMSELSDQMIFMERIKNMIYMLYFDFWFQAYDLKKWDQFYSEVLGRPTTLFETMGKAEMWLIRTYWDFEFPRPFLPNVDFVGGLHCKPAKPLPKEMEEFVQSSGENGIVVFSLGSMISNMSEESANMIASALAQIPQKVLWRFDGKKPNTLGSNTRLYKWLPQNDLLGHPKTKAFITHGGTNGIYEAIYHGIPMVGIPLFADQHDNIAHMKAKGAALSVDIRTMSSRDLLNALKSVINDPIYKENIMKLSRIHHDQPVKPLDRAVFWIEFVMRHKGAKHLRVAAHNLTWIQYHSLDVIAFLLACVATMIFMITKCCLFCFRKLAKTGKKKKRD

[4] = Drug metabolism in cynomolgus monkey liver microsomes assessed as formation of 3-(4-((6-methoxy-1-methyl-1H-benzo[d]imidazol-2-yl)methoxy)phenyl)-2-(methylsulfinyl)propanamide at 20 uM after 2 hrs by radio-HPLC/LC-MS/MS analysis in presence of NADPH-generating system/SAM; type: ADME, Macaca fascicularis
[5] = target: T2, UDP-glucuronosyltransferase 2B7 (Homo sapiens, UniProt P16662); experiment: Activity of human UGT2B7 expressed in microsomes isolated from baculovirus infected insect cell assessed as enzyme-mediated 2-((4-((2,4-dioxothiazolidin-5-yl)methyl)phenoxy)methyl)-1-methyl-1H-benzo[d]imidazol-6-yl hydrogen sulfate formation at 20 uM after 4 hrs by radio-HPLC/LC-MS/MS analysis; type: ADME
T2 sequence (P16662 whole entry): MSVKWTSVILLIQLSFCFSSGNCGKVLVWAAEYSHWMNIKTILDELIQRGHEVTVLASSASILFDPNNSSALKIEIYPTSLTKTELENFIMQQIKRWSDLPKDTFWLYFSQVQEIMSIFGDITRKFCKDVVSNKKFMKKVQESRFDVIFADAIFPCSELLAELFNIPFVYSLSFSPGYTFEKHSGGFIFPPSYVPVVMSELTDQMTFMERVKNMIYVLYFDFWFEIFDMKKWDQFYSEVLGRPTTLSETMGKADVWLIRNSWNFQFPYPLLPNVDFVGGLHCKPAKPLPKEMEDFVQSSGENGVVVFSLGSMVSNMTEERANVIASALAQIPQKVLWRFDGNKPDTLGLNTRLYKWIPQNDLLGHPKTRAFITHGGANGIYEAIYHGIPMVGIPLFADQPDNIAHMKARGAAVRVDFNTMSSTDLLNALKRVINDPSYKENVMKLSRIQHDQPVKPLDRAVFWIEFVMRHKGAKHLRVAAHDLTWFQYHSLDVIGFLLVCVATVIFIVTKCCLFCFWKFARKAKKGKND

Cytochrome P450 2D6 = Cytochrome P450 2D6 (Homo sapiens, UniProt P10635); experiment: Activity of human CYP2D6 expressed in microsomes isolated from baculovirus infected insect cell assessed as enzyme-mediated 2-((4-((2,4-dioxothiazolidin-5-yl)methyl)phenoxy)methyl)-1-methyl-1H-benzo[d]imidazol-6-yl hydrogen sulfate formation at 20 uM after 2 hrs by radio-HPLC/LC-MS/MS analysis; type: ADME
Sequence of Cytochrome P450 2D6 (P10635 whole entry): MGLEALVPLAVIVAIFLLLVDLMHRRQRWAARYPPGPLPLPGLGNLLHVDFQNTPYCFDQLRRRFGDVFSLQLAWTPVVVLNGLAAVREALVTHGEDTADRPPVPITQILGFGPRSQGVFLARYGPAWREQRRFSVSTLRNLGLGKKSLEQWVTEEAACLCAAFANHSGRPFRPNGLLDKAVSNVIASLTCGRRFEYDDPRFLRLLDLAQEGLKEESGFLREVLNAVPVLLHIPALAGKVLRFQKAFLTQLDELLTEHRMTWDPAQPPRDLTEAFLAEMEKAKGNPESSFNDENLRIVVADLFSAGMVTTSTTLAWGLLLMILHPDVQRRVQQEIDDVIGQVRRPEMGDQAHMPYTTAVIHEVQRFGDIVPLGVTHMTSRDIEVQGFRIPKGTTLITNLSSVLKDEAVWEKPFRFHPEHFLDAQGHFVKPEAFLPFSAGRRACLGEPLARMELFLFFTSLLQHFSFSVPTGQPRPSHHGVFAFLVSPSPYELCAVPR
Outline: (§1)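 Baculovirus-insect-cell microsomes expressing the human CYP (1 mg/ml protein) were incubated with [14C]rivoglitazone (20 μM) in 50 mM potassium phosphate (pH 7.4) or 100 mM Tris-HCl (pH 7.5) with an NADPH-generating system (2 mM NADP+, 20 mM glucose 6-phosphate, 2 units/ml G6PDH, 10 mM MgCl2) for 2 h at 37°C. Insect-cell control supersomes served as the control. Reactions were stopped with acetonitrile, and the concentrated supernatants were analysed by radio-HPLC, LC-MS and LC-MS/MS.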

[6] = Drug metabolism in human hepatocytes assessed as formation of 3-(4-((6-methoxy-1-methyl-1H-benzo[d]imidazol-2-yl)methoxy)phenyl)-2-(methylthio)propanoic acid at 30 uM after 3 hrs by radio-HPLC/LC-MS/MS analysis in presence of NADPH-generating system/SAM and UDPGA/SAM; type: ADME, cell-based, Hepatocyte
Cytochrome P450 2C9 = Cytochrome P450 2C9 (Homo sapiens, UniProt P11712); experiment: (§2) Activity of human CYP2C9 expressed in microsomes isolated from baculovirus infected insect cell assessed as enzyme-mediated 2-amino-3-((1-carboxy-2-(4-((6-methoxy-1-methyl-1H-benzo[d]imidazol-2-yl)methoxy)phenyl)ethyl)disulfanyl)propanoic acid formation at 20 uM after 2 hrs by radio-HPLC/LC-MS/MS analysis; type: ADME; outline: as §1
Sequence of Cytochrome P450 2C9 (P11712 whole entry): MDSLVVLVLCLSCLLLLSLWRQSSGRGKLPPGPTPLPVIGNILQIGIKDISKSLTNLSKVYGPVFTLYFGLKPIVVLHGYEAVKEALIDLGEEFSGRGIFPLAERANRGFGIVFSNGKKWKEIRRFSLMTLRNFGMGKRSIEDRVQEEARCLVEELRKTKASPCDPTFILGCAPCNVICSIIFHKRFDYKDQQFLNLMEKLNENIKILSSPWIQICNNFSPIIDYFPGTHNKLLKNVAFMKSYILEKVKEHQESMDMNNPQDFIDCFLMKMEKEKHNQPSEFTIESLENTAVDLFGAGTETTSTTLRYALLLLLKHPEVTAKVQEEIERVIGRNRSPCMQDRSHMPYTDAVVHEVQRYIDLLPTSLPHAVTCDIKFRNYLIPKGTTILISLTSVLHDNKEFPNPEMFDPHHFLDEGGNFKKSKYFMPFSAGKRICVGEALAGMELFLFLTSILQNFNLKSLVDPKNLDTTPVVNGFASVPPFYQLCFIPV

Cytochrome P450 2C19 = Cytochrome P450 2C19 (Homo sapiens, UniProt P33261); experiment: as §2, with “CYP2C19” for “CYP2C9”; type: ADME
Sequence of Cytochrome P450 2C19 (P33261 whole entry): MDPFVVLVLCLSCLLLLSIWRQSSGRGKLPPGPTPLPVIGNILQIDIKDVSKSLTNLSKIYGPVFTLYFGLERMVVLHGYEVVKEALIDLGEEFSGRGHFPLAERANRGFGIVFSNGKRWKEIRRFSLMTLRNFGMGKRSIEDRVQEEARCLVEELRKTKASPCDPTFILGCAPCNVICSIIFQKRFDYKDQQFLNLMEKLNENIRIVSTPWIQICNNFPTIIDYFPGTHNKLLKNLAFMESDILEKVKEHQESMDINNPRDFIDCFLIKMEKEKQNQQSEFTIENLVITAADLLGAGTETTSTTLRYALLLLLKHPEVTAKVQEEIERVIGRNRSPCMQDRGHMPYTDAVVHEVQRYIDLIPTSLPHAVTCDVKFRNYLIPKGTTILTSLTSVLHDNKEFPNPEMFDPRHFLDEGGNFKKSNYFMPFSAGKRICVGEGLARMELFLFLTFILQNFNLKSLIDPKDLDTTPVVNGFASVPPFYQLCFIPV
Outline: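 Baculovirus/insect-cell microsomes expressing single human CYPs, 1 mg/ml protein, with 50 mM potassium phosphate (pH 7.4) or 100 mM Tris-HCl (pH 7.5). NADPH-generating system: 2 mM NADP⁺, 20 mM glucose 6-phosphate, 2 units/ml G6PDH, 10 mM MgCl₂. [¹⁴C]rivoglitazone at 20 μM, 2 h at 37°C with shaking. Control used insect-cell control supersomes. Stopped with acetonitrile; supernatant concentrated under nitrogen; metabolites analysed by radio-HPLC, LC-MS and LC-MS/MS.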

Liver microsome [7] = experiment: Drug metabolism in Sprague-Dawley rat liver microsomes assessed as formation of 3-(4-((6-methoxy-1-methyl-1H-benzo[d]imidazol-2-yl)methoxy)phenyl)-2-(methylsulfonyl)propanamide at 20 uM after 2 hrs by radio-HPLC/LC-MS/MS analysis in presence of NADPH-generating system/SAM; type: ADME
[8] = Drug metabolism in human hepatocytes assessed as formation of 5-(4-((6-methoxy-1H-benzo[d]imidazol-2-yl)methoxy)benzyl)thiazolidine-2,4-dione at 30 uM after 3 hrs by radio-HPLC/LC-MS/MS analysis in presence of NADPH-generating system and NADPH-generating system/SAM; type: ADME, cell-based, Hepatocyte

Measured: Drug metabolism

COc1ccc2nc(COc3ccc(C[14CH]4SC(=O)NC4=O)cc3)n(C)c2c1.Cl (racemic)
metabolite_detected: [1] | Liver microsome [2] | [4] | Liver microsome [7] | [8]
metabolite_not_detected: all other assays above
